Activity calls are given as the source filed them. No cut-off for these calls is given here.
Assays:
OVCAR-5 = experiment: Antiproliferative activity against human OVCAR-5 cells assessed as reduction in cell growth at 0.01 to 10 uM incubated for 48 hrs by SRB assay; assay type: functional, cell-based; settings: dose microM 0.01-10, time 48.0 hrs
MDA-MB-231 = experiment: Cytotoxicity against human MDA-MB-231 cells assessed as reduction in cell viability measured after 48 hrs by sulforhodamine B assay; assay type: functional
In short: (§1)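 Breast lines were tested in a 48 h SRB assay: four molecularly diverse triple-negative lines plus nontumorigenic MCF 10A, with MCF 10A tested up to 50 μM. LC50 values came from concentration–response curves. Complete cytotoxicity was taken as the concentration giving full cell kill after 48 h incubation.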

HeLa [1] = experiment: Antiproliferative activity against human HeLa cells assessed as reduction in cell viability incubated for 8 hrs by sulforhodamine B assay; assay type: functional; settings: read-out: LC50 (the source's name)
SK-OV-3 [2] = experiment: Antiproliferative activity against human SKOV3 cells assessed as reduction in cell growth at 0.01 to 10 uM incubated for 48 hrs by SRB assay; assay type: functional, cell-based; settings: dose microM 0.01-10, time 48.0 hrs
HCC1937 = experiment: Cytotoxicity against human HCC1937 cells assessed as reduction in cell viability measured after 48 hrs by sulforhodamine B assay; assay type: functional; settings: read-out: LC50 (the source's name); in short: as §1
BT-549 [3] = experiment: Cytotoxicity against human BT-549 cells assessed as reduction in cell viability measured after 48 hrs by sulforhodamine B assay; assay type: functional; settings: read-out: LC50 (the source's name); in short: as §1
MDA-MB-453 = experiment: Cytotoxicity against human MDA-MB-453 cells assessed as reduction in cell viability measured after 48 hrs by sulforhodamine B assay; assay type: functional; in short: as §1
HeLa [4] = experiment: Inhibition of colony formation in human HeLa cells at 1.4 uM treated for 8 hrs followed by compound washout and measured after 11 days by crystal violet staining based assay; assay type: functional
In short: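 HeLa cells were treated for 8 h with 1.4 μM compound or EtOH vehicle, then the drug was washed out. Colonies were scored 11 days after removal. Groups were compared with vehicle by 1-way ANOVA with Dunnett's post hoc test.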

SK-OV-3 [5] = experiment: Antiproliferative activity against human SKOV3-M6/6 cells assessed as reduction in cell growth at 0.01 to 10 uM incubated for 48 hrs by SRB assay; assay type: functional, cell-based; settings: dose microM 0.01-10, time 48.0 hrs
[6] = Selectivity ratio of antiproliferative activity against human SKOV3-M6/6 cells transfected with MDR1 to antiproliferative activity against human SKOV3 cells measured after 48 hrs by sulforhodamine B assay; assay type: functional
[7] = Selectivity index, ratio of LC50 for human HeLa cells to LC50 for human HCC1937 cells measured after 48 hrs by sulforhodamine B assay; assay type: functional
Sus scrofa [8] = organism: Sus scrofa; experiment: Inhibition of porcine brain tubulin polymerization assessed as reduction in rate and extent of tubulin polymerization at 20 uM by turbidimetric assay
In short: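 Purified porcine brain tubulin (20 μM) was incubated with 20 μM compound or DMSO vehicle. Polymerization was monitored turbidimetrically after shift to 37 °C.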

ES2 = experiment: Antiproliferative activity against human ES-2 cells assessed as reduction in cell growth at 0.01 to 10 uM incubated for 48 hrs by SRB assay; assay type: functional, cell-based; settings: dose microM 0.01-10, time 48.0 hrs
HeLa [9] = experiment: Antiproliferative activity against human HeLa cells assessed as growth inhibition measured after 48 hrs by sulforhodamine B assay; assay type: functional
In short: (§2)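 HeLa cells exposed to compound for 48 h, then growth measured by sulforhodamine B (SRB) staining. GI50 (50% growth inhibition), TGI (total growth inhibition) and LC50 (50% cytotoxicity) were read from concentration–response data. Values are average ± SEM, n = 3–5.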

MCF-10A = experiment: Cytotoxicity against human MCF10A cells assessed as reduction in cell viability measured after 48 hrs by sulforhodamine B assay; assay type: cell-based; in short: as §1
HeLa [10] = experiment: Antiproliferative activity against human HeLa cells assessed as reduction in cell growth incubated for 8 hrs by trypan blue exclusion assay; assay type: functional, cell-based
In short: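 HeLa viability was followed during the first 8 h of treatment by trypan blue exclusion.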

HeLa [11] = experiment: Cytotoxicity against human HeLa cells assessed as reduction in cell viability measured after 48 hrs by sulforhodamine B assay; assay type: functional; settings: read-out: LC50 (the source's name); in short: as §2
Sus scrofa [12] = organism: Sus scrofa; experiment: Inhibition of porcine brain tubulin polymerization assessed as reduction in rate and extent of tubulin polymerization at 5 to 10 uM by turbidimetric assay; settings: dose microM 5-10
In short: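 Purified porcine brain tubulin (20 μM) was incubated with a range of compound concentrations. Polymerization was monitored turbidimetrically after shift to 37 °C.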

Tubulin (Homo sapiens) [13] = molecular target: T1, Tubulin (Homo sapiens) (UniProt P68371+Q9H4B7+P0DPH7+P68366+Q13509+Q71U36+P04350+Q3ZCM7+P07437+P68363+Q9BQE3+Q6PEY2+Q13885+Q9BVA1+Q9BUF5); experiment: Induction of microtubule stabilization in human BT-549 cells assessed as bundling of microtubule network at 1 microM incubated for 6 hrs by indirect immunofluorescence assay; assay type: cell-based
In short: (§3)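 BT-549 cells were treated for 6 h with compound or DMSO vehicle. Microtubules were then visualised by immunofluorescence with a β-tubulin antibody, scoring microtubule loss or bundling.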

Tubulin (Homo sapiens) [14] = molecular target: T1, Tubulin (Homo sapiens); experiment: Induction of microtubule destabilization in human BT-549 cells assessed as loss of microtubule network at 100 nM incubated for 6 hrs by indirect immunofluorescence assay; assay type: cell-based; in short: as §3
BT-549 [15] = experiment: Cytotoxicity against human BT-549 cells assessed as concentration required for complete reduction in cell viability incubated for 48 hrs by sulforhodamine B assay; assay type: functional; in short: as §1

For C[C@]12C[C@H]3O[C@H]3C[C@@H]1CC[C@H]1[C@@H]3[C@@H]4O[C@@H]4C(=O)[C@@]3(C)CC[C@@H]12, the Activity (OVCAR-5) was “Active”, the LC50 (concentration killing 50% of cells) (MDA-MB-231) was 2.5 µM and the CC50 (HeLa [1]) was 1.4 µM. The Activity (SK-OV-3 [2]) was “Active”, the CC50 (HCC1937) was 0.47 µM and the CC50 (BT-549 [3]) was 1.07 µM. For the same compound, the LC50 (concentration killing 50% of cells) (MDA-MB-453) was 0.74 µM, the inhibition at 1.4 µM (HeLa [4]) was 100% and the Activity (SK-OV-3 [5]) was “Active”. The Ratio [6] was 5, the RatioLC50 [7] was 2 and the inhibition (Sus scrofa [8]) was “inactive”. The Activity (ES2) was “Active”, the GI50 (HeLa [9]) was 0.52 µM and the TGI (HeLa [9]) was 0.74 µM. For the same compound, the LC50 (MCF-10A) was greater than 50 µM, the Activity (HeLa [10]) was “inactive” and the CC50 (HeLa [11]) was 1.09 µM.
For C[C@]12CC=CC[C@@H]1CC[C@@H]1[C@@H]2CC[C@]2(C)C(=O)C=C[C@@H]12, the CC50 (MDA-MB-231; read-out: LC50 (the source's name)) was 1.92 µM, the CC50 (HCC1937) was 1.39 µM and the inhibition (Sus scrofa [12]) was “Dose-dependent effect”. The Activity (Tubulin (Homo sapiens) [13]) was “inactive”, the CC50 (BT-549 [3]) was 0.61 µM and the Activity (Tubulin (Homo sapiens) [14]) was “inactive”. The CC100 (BT-549 [15]) was 1 µM, the inhibition (Sus scrofa [8]) was “Active” and the GI50 (HeLa [9]) was 0.47 µM. It also gave a TGI (HeLa [9]) of 0.72 µM and a CC50 (HeLa [11]) of 1.07 µM.

From ChEMBL document CHEMBL4725498, “Synthesis and Biological Evaluations of Electrophilic Steroids Inspired by the Taccalonolides” (ACS Med Chem Lett, 2020)
